Data published in ChEMBL document CHEMBL1155265, “Design, synthesis and in vitro antibacterial/antifungal evaluation of novel 1-ethyl-6-fluoro-1,4-dihydro-4-oxo-7(1-piperazinyl)quinoline-3-carboxylic acid derivatives” (2009).

What was measured:
Format in all cases: functional
Xanthomonas oryzae = test: Antibacterial activity against Xanthomonas oryzae at 50 mg/L after 24 hrs by agar well diffusion method; conditions: read-out: DIZ
Xanthomonas axonopodis = test: Antibacterial activity against Xanthomonas axonopodis at 50 mg/L after 24 hrs by agar well diffusion method; conditions: read-out: DIZ
Procedure, shortened: (§1)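 Bacteria plated as 0.8 mL of 24-h-old inoculum mixed into 60 mL sterile molten agar cooled to 45 °C, poured into three dishes. Wells bored with centres at least 24 mm apart. Test sample at 50 mg/L in DMSO added to wells. DMSO served as negative control and agricultural streptomycin sulfate as positive control. Read-out was inhibition zone diameter (mm).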

Erwinia = test: Antibacterial activity against Erwinia aroideae at 50 mg/L after 24 hrs by agar well diffusion method; conditions: read-out: DIZ; procedure, shortened: as §1
Bacillus subtilis = test: Antibacterial activity against Bacillus subtilis at 50 mg/L after 24 hrs by agar well diffusion method; conditions: read-out: DIZ; procedure, shortened: as §1
Ralstonia solanacearum = test: Antibacterial activity against Ralstonia solanacearum at 50 mg/L after 24 hrs by agar well diffusion method; conditions: read-out: DIZ
Rhizoctonia solani = test: Antifungal activity against Rhizoctonia solani at 200 mg/L by plate growth rate method; conditions: read-out: GI
Procedure, shortened: (§2)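 Compound dissolved in DMSO and mixed into molten PDA at 45 °C at 200 mg/L, then plates allowed to set. A 5 mm mycelial agar disc was placed at the centre. Plates were incubated at 28 °C in the dark until the untreated control covered the plate. Colony diameters were measured and growth inhibition calculated by Abbott's formula. Each compound was tested three times.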

Fusarium graminearum = test: Antifungal activity against Gibberella zeae at 200 mg/L by plate growth rate method; conditions: read-out: GI
Procedure, shortened: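 Plate growth rate method: compound dissolved in DMSO, mixed into sterile PDA at 45 °C to 200 mg/L, plates poured. A 5 mm mycelium agar disc placed centrally; incubated at 28 °C in the dark until the untreated control covered the plate. Colony diameters measured; growth inhibition computed by Abbott's formula. Each compound tested three times.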

Cytospora mali = test: Antifungal activity against Valsa mali at 200 mg/L by plate growth rate method; conditions: read-out: GI; procedure, shortened: as §2

Row | SMILES | zone of inhibition at 50 µg/mL (Xanthomonas oryzae) [mm] | zone of inhibition at 50 µg/mL (Xanthomonas axonopodis) [mm] | zone of inhibition at 50 µg/mL (Erwinia) [mm] | zone of inhibition at 50 µg/mL (Bacillus subtilis) [mm] | zone of inhibition at 50 µg/mL (Ralstonia solanacearum) [mm] | inhibition of growth at 200 µg/mL (Rhizoctonia solani) [%] | inhibition of growth at 200 µg/mL (Fusarium graminearum) [%] | inhibition of growth at 200 µg/mL (Cytospora mali) [%]
1 | CCn1cc(C(=O)O)c(=O)c2cc(F)c(N3CCN(C(=O)COc4ccc(C(C)(C)C)cc4)CC3)cc21 | 5.81 | 6.41 | 8.52 | 10.8 | 10.9 | 53 | 28 | 14
2 | CCn1cc(C(=O)O)c(=O)c2cc(F)c(N3CCN(C(=O)/C=C/c4ccc(OC)cc4)CC3)cc21 | 5.35 | 6.83 | 8.02 | 8.91 | 0 | 94 | 1 | 5
3 | COC(=O)Nc1nc2ccccc2[nH]1 [CARBENDAZIM] |  |  |  |  |  | 100 | 100 | 95
4 | CCn1cc(C(=O)O)c(=O)c2cc(F)c(N3CCN(C(=O)/C=C/c4ccc(C)o4)CC3)cc21 | 18.1 | 10.2 | 11.2 | 17 | 6.97 | 83 | 25 | 25
5 | CCn1cc(C(=O)O)c(=O)c2cc(F)c(N3CCN(C(=O)/C=C/c4ccco4)CC3)cc21 | 15.3 | 12.9 | 14.9 | 19.4 | 5.72 | 20 | 8 | 7
6 | CCn1cc(C(=O)O)c(=O)c2cc(F)c(N3CCN(C(=O)c4ccc(Br)o4)CC3)cc21 | 13 | 12.1 | 13.7 | 18.9 | 6.72 | 47 | 26 | 27
7 | CCn1cc(C(=O)O)c(=O)c2cc(F)c(N3CCN(C(=O)c4c(C)oc(C)c4C)CC3)cc21 | 12.7 | 11.1 | 12.4 | 13.9 | 5.31 | 65 | 24 | 40
8 | CCn1cc(C(=O)O)c(=O)c2cc(F)c(N3CCN(C(=O)c4ccccc4Cl)CC3)cc21 | 16.9 | 14.2 | 16 | 19 | 8.97 | 5 | 27 | 41
9 | CCn1cc(C(=O)O)c(=O)c2cc(F)c(N3CCN(C(=O)COc4ccc(F)cc4)CC3)cc21 | 11 | 11.1 | 13.3 | 13.9 | 3.31 | 52 | 15 | 12
10 | CCn1cc(C(=O)O)c(=O)c2cc(F)c(N3CCN(C(=O)COc4ccccc4OC)CC3)cc21 | 11.9 | 11 | 12.9 | 17.7 | 4.97 | 0 | 14 | 7
11 | CCn1cc(C(=O)O)c(=O)c2cc(F)c(N3CCN(C(=O)/C=C/c4ccc(Cl)cc4Cl)CC3)cc21 | 4.44 | 5.91 | 2.92 | 2.08 | 0 | 0 | 2 | 6
12 | CCn1cc(C(=O)O)c(=O)c2cc(F)c(N3CCN(C(=O)c4ccc(C)cc4)CC3)cc21 | 19.7 | 13 | 14.6 | 17.1 | 3.22 | 36 | 28 | 37
13 | CCn1cc(C(=O)O)c(=O)c2cc(F)c(N3CCNCC3)cc21 [NORFLOXACIN] | 22.2 | 17.7 | 21.5 | 30.5 | 19.3 | 0 | 18 | 27
14 | CCn1cc(C(=O)O)c(=O)c2cc(F)c(N3CCN(C(=O)COc4ccc(Cl)cc4Cl)CC3)cc21 | 10 | 8.16 | 8.52 | 9.91 | 0.5 | 72 | 5 | 17
15 | CCn1cc(C(=O)O)c(=O)c2cc(F)c(N3CCN(C(=O)c4cc5ccccc5o4)CC3)cc21 | 8.35 | 8.66 | 11 | 11.2 | 8.56 | 17 | 7 | 9
16 | CCn1cc(C(=O)O)c(=O)c2cc(F)c(N3CCN(C(=O)COc4ccc(OC)cc4)CC3)cc21 | 14.5 | 12.5 | 15.2 | 17.6 | 6.31 | 60 | 17 | 10
17 | CCn1cc(C(=O)O)c(=O)c2cc(F)c(N3CCN(C(=O)COc4ccccc4Cl)CC3)cc21 | 17.2 | 10.4 | 11.8 | 14.2 | 4.67 | 3 | 10 | 12
18 | CCn1cc(C(=O)O)c(=O)c2cc(F)c(N3CCN(C(=O)c4oc5ccccc5c4C)CC3)cc21 | 5.44 | 5.24 | 5.94 | 6.99 | 3.56 | 65 | 45 | 33
19 | CCn1cc(C(=O)O)c(=O)c2cc(F)c(N3CCN(C(=O)c4cc(C)oc4C)CC3)cc21 | 18.1 | 11.7 | 11.7 | 15.7 | 8.39 | 16 | 25 | 29
20 | CN[C@@H]1[C@H](O[C@H]2[C@H](O[C@H]3[C@H](O)[C@@H](O)[C@H](N=C(N)N)[C@@H](O)[C@@H]3N=C(N)N)O[C@@H](C)[C@]2(O)C=O)O[C@@H](CO)[C@H](O)[C@H]1O [STREPTOMYCIN] | 0.81 | 0.2 | 0.5 | 25 | 17.3 |  |  | 
